According to PubChem BioAssay AID1381 (University of Pittsburgh Molecular Library Screening Center, 2008):
In all, about 220,000 compounds went through this assay and about 1,000 (0.45%) were called active.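 Rule for the calls: active = plate z-score of nuclear minus cytoplasmic receptor signal below a set negative limit, without overly bright fluorescence or cell loss (cut at about -3.5 in these data, passing the limit was not always enough); inactive = the rest, inconclusive results apart.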 Many of the other results were omitted from the sample, so actives are more common in it than they were.

Experiment: inhibitors of GR-EGFP nuclear translocation, primary screen, dynein cargo transport inhibitor project, imaging, high-content, 3617.4 mouse cells (AID 1381)
Details: stimulated with dexamethasone, 1 µM
Outline: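 Also added – dexamethasone, 1.0 µM final · Buffer or medium – tet-free, stripped-serum medium · Schedule – induction 48 h, compound 1 h, agonist 30 min · Detection – formaldehyde fixation, Hoechst nuclear stain, 10x automated fluorescence imaging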

[1] = measured here: cell count per field, at 20 µM
[2] = measured here: cytoplasmic GR-EGFP intensity, at 20 µM, stronger effect = higher value
[3] = measured here: nuclear GR-EGFP intensity, at 20 µM, stronger effect = lower value
[4] = measured here: cell count per field, at 50 µM
[5] = measured here: cytoplasmic GR-EGFP intensity, at 50 µM, stronger effect = higher value
[6] = measured here: nuclear GR-EGFP intensity, at 50 µM, stronger effect = lower value

COc1ccc(CCNC(=O)C(Sc2ccccn2)c2ccccc2)cc1OC (configuration not stated)
z-score (at 20 µM, stronger effect = lower value): 1.23 (inactive) | z-score [1]: -0.867 | z-score [2]: -0.00233 | z-score [3]: 0.852

CCOC(=O)C1(S(=O)(=O)c2ccccc2)CCN(Cc2ccccc2)CC1
z-score (at 20 µM, stronger effect = lower value): -0.25 (inactive) | z-score [1]: 0.352 | z-score [2]: -0.189 | z-score [3]: 0.556

NS(=O)(=O)c1ccc(CCNC(=O)NC2CCCCC2)cc1
z-score (at 20 µM, stronger effect = lower value): 0.431 (inactive) | z-score [1]: 0.299 | z-score [2]: -0.269 | z-score [3]: 0.126

Cc1[nH]c2ccccc2c1C(=O)COC(=O)c1c(-c2ccccc2)noc1C
z-score (at 20 µM, stronger effect = lower value): -0.58 (inactive) | z-score [1]: 0.403 | z-score [2]: -0.281 | z-score [3]: -0.747

CN(CCc1ccccn1)C(=O)CCC1CCCN(Cc2ccccc2OC(F)F)C1 (configuration not stated)
z-score (at 20 µM, stronger effect = lower value): -0.0542 (inactive) | z-score [1]: 0.0326 | z-score [2]: -0.306 | z-score [3]: 0.247

CSCCC(NC(=O)COc1ccccc1)C(=O)Nc1ccc(C)cc1 (configuration not stated)
z-score (at 20 µM, stronger effect = lower value): 0.137 (inactive) | z-score [1]: 0.845 | z-score [2]: 0.202 | z-score [3]: 0.24

CCOC(=O)C(=Cc1ccccc1OC)C(=O)OCC
z-score (at 20 µM, stronger effect = lower value): -5.08 (active) | z-score [1]: 0.0073 | z-score [2]: 1.43 | z-score [3]: -2.52

CC(C)(C)OC(=O)NCCCCCC(=O)N/N=C/c1coc2ccccc2c1=O
z-score (at 20 µM, stronger effect = lower value): -0.131 (inactive) | z-score [1]: -0.0505 | z-score [2]: -0.202 | z-score [3]: -0.314

CCN(CC)C(=O)CN(c1cccc([N+](=O)[O-])c1)S(=O)(=O)c1ccccc1
z-score (at 20 µM, stronger effect = lower value): -0.611 (inactive) | z-score [1]: 0.944 | z-score [2]: -0.266 | z-score [3]: -0.263

CCN(CC)Cc1csc2ccc(Br)cc12
z-score (at 20 µM, stronger effect = lower value): -0.627 (inactive) | z-score [1]: 1.15 | z-score [2]: -0.13 | z-score [3]: 0.249

COc1cc2c(cc1O)C(SC)=NC(C)(C)C2
z-score (at 50 µM, stronger effect = lower value): -4 (active) | z-score [4]: -1.21 | z-score [5]: 2.4 | z-score [6]: -1.15

COc1ccccc1NC(=O)c1ccc(C)s1
z-score (at 50 µM, stronger effect = lower value): 0.335 (inactive) | z-score [4]: -0.862 | z-score [5]: -0.265 | z-score [6]: 0.226

Cc1ccc(Cn2c(NC(=O)c3ccco3)nc3ccccc32)cc1
z-score (at 20 µM, stronger effect = lower value): 0.337 (inactive) | z-score [1]: -0.00289 | z-score [2]: -0.18 | z-score [3]: 0.336

COc1ccc(C(=O)NCC(=O)N/N=C/c2ccc([N+](=O)[O-])o2)cc1OC
z-score (at 20 µM, stronger effect = lower value): -4.33 (active) | z-score [1]: 0.928 | z-score [2]: 0.52 | z-score [3]: -1.68

CSc1nc2c(c(=O)[nH]1)C(c1cccc(Cl)c1Cl)CC(=O)N2 (configuration not stated)
z-score (at 20 µM, stronger effect = lower value): -0.956 (inactive) | z-score [1]: 0.453 | z-score [2]: -0.232 | z-score [3]: -0.546

C=CCOC(=O)C1=C(C)OC(N)=C(C#N)C1c1ccc(F)cc1 (configuration not stated)
z-score (at 20 µM, stronger effect = lower value): -1.1 (inactive) | z-score [1]: 0.643 | z-score [2]: -0.165 | z-score [3]: -0.354

Brc1ccc2c(c1)[C@H]1OCC[C@H]1[C@@H](c1cccs1)N2
z-score (at 20 µM, stronger effect = lower value): 1.51 (inactive) | z-score [1]: -1.61 | z-score [2]: -0.149 | z-score [3]: 1.53

CCOC(=O)C1=C(C)OC(N)=C(C#N)C1c1cncc(-c2ccc(F)cc2)c1 (configuration not stated)
z-score (at 20 µM, stronger effect = lower value): -3.9 (active) | z-score [1]: -0.136 | z-score [2]: 0.28 | z-score [3]: -1.42

N#CC1=C(N)Oc2c(sc3ccccc23)C1c1ccco1 (configuration not stated)
z-score (at 20 µM, stronger effect = lower value): -0.943 (inactive) | z-score [1]: 0.511 | z-score [2]: 0.878 | z-score [3]: 0.0658

COc1cc2c(cc1OC)C(C(C)C)=NC(C)(C)C2
z-score (at 50 µM, stronger effect = lower value): 1.53 (inactive) | z-score [4]: -0.94 | z-score [5]: -0.084 | z-score [6]: 1.55

CC1C/C(=N/NC(=O)c2cccs2)CC(C)(C)C1 (configuration not stated)
z-score (at 20 µM, stronger effect = lower value): -1.02 (inactive) | z-score [1]: 0.142 | z-score [2]: -0.107 | z-score [3]: -0.387

Cc1[nH]c(=O)c(C(=O)/C=C/c2ccccc2)c2c1CCCC2
z-score (at 20 µM, stronger effect = lower value): -3.92 (active) | z-score [1]: 0.356 | z-score [2]: 0.353 | z-score [3]: -1.71

Cc1nc(-c2ccccc2)sc1C(=O)/C=C/c1ccccc1
z-score (at 20 µM, stronger effect = lower value): -2.15 (inactive) | z-score [1]: 0.685 | z-score [2]: -0.0664 | z-score [3]: -0.902

Cc1cccc(C)c1NC1=NC(=S)N(c2ccc(N(C)C)cc2)C1(C)C
z-score (at 20 µM, stronger effect = lower value): 1.25 (inactive) | z-score [1]: 0.0641 | z-score [2]: -0.0144 | z-score [3]: 0.985

COc1ccc(-c2csc(-c3cccs3)n2)cc1OC
z-score (at 20 µM, stronger effect = lower value): 0.847 (inactive) | z-score [1]: 0.288 | z-score [2]: -0.331 | z-score [3]: 0.694

CS(=O)(=O)c1ccc(Cl)c(NC(=O)Nc2ccccc2)c1
z-score (at 20 µM, stronger effect = lower value): 1.27 (inactive) | z-score [1]: -0.472 | z-score [2]: -0.245 | z-score [3]: 0.728

CC(NC(=S)Nc1ccccc1)C1COc2ccccc2O1 (configuration not stated)
z-score (at 20 µM, stronger effect = lower value): 0.289 (inactive) | z-score [1]: 0.134 | z-score [2]: -0.0607 | z-score [3]: 0.355

CCOC(=O)C1=C(CC)OC(N)=C(C#N)C1c1ccc(F)cc1F (configuration not stated)
z-score (at 20 µM, stronger effect = lower value): -3.05 (inactive) | z-score [1]: -0.462 | z-score [2]: 0.472 | z-score [3]: -1.28

O=C(/C=C/c1cnc2ccccc2n1)NC1CCCCCC1
z-score (at 20 µM, stronger effect = lower value): 0.072 (inactive) | z-score [1]: -0.372 | z-score [2]: -0.262 | z-score [3]: -0.0867

CC(=O)NC1(c2ccc(F)cc2)CCN(C(=O)c2c(F)cccc2F)CC1
z-score (at 20 µM, stronger effect = lower value): -0.575 (inactive) | z-score [1]: 1.07 | z-score [2]: -0.235 | z-score [3]: -0.241

CCC(=O)Nc1cccc(C2=NOC3(C2)C[C@@H](C(N)=O)N(C(=O)c2cc([N+](=O)[O-])cc([N+](=O)[O-])c2C)C3)c1 (some centres not stated)
z-score (at 20 µM, stronger effect = lower value): -0.341 (inactive) | z-score [1]: -0.348 | z-score [2]: -0.641 | z-score [3]: 0.119

CC(C)CNc1ncnc2c1cnn2Cc1ccc(Cl)cc1
z-score (at 20 µM, stronger effect = lower value): -0.416 (inactive) | z-score [1]: 0.999 | z-score [2]: -0.294 | z-score [3]: -0.416

O=C(Nc1ccccc1Cl)c1ccc2nsnc2c1
z-score (at 20 µM, stronger effect = lower value): -0.891 (inactive) | z-score [1]: 0.488 | z-score [2]: -0.235 | z-score [3]: -0.5

Cc1cc(C(=O)NCCc2ccc(Cl)cc2)n(-c2ccccc2)n1
z-score (at 20 µM, stronger effect = lower value): -5.24 (active) | z-score [1]: -1.31 | z-score [2]: 0.343 | z-score [3]: -3.12

CSC1=N/C(=C\c2ccc3c(c2)OCO3)C(=O)S1
z-score (at 50 µM, stronger effect = lower value): -0.0628 (inactive) | z-score [4]: -0.123 | z-score [5]: -0.227 | z-score [6]: -0.89

Cc1ccc(-c2cc(C(=O)NCC3CCCO3)c3ccccc3n2)o1 (configuration not stated)
z-score (at 50 µM, stronger effect = lower value): -4.29 (active) | z-score [4]: 0.456 | z-score [5]: 0.668 | z-score [6]: -1.96

COc1cc2c(cc1OC)C(Nc1ccc(S(N)(=O)=O)cc1)=NC(C)(C)C2
z-score (at 20 µM, stronger effect = lower value): 0.371 (inactive) | z-score [1]: 0.476 | z-score [2]: -0.265 | z-score [3]: 0.242

O=C(NCc1cccnc1)c1cccc(-c2cc3ccccc3oc2=O)c1
z-score (at 20 µM, stronger effect = lower value): -0.31 (inactive) | z-score [1]: 0.631 | z-score [2]: -0.22 | z-score [3]: -0.235

CC(OC(=O)c1ccccc1N1C(=O)C2C3CCC(C3)C2C1=O)C(=O)c1ccccc1 (configuration not stated)
z-score (at 20 µM, stronger effect = lower value): 0.064 (inactive) | z-score [1]: -1.14 | z-score [2]: -0.233 | z-score [3]: -0.118

COc1ccc(C2/C=C\CN(S(=O)(=O)c3cccs3)CC(=O)N2Cc2ccc(F)cc2)cc1 (configuration not stated)
z-score (at 20 µM, stronger effect = lower value): 1.14 (inactive) | z-score [1]: -0.515 | z-score [2]: -0.824 | z-score [3]: 0.466

COc1ccc(-c2cc(C(F)(F)F)nc(SCC(=O)Nc3ccc4c(c3)OCO4)n2)cc1OC
z-score (at 20 µM, stronger effect = lower value): -0.345 (inactive) | z-score [1]: 0.664 | z-score [2]: -0.302 | z-score [3]: -0.551

Clc1cccc(-c2nc3nc4ccccc4nc3n2Cc2ccco2)c1
z-score (at 20 µM, stronger effect = lower value): -4.09 (active) | z-score [1]: 0.0368 | z-score [2]: 2.09 | z-score [3]: -1.78

Cc1c(Cl)cccc1NC(=O)CC1SC(=NCC2CCCO2)NC1=O (configuration not stated)
z-score (at 20 µM, stronger effect = lower value): -0.0448 (inactive) | z-score [1]: -0.163 | z-score [2]: -0.258 | z-score [3]: 0.413
